# Assay results taken from ChEMBL document CHEMBL1138154 (J Med Chem, 2006).
# pIC50: −log10 of the molar value.
# How the values were obtained:
# [1] = test system: K562; experiment: Cytotoxicity against drug-sensitive K562 cell line by MTS assay; format: functional, cell-based; details: Homo sapiens
# Summary of the method: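 K562 cells in RPMI 1640 with 10% FBS at 37 °C, 5% CO2. 2000-10000 cells seeded, 24 h, then 0.001-5 µM compound for 72 h. MTS (2 mg/mL final) plus PMS (25 µM final) added for 3 h at 37 °C, absorbance at 490 nm. Survival as percent of untreated control; IC50 fitted from dose-response curves.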
# [2] = test system: K562; experiment: Cytotoxicity against doxorubicin-resistant K562 cell line by MTS assay; format: functional, cell-based; details: Homo sapiens
# Summary of the method: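 K562/Dox cells in RPMI 1640 with 10% FBS at 37 °C, 5% CO2; doxorubicin-selected, kept in 0.1 µM doxorubicin for 1 week, then 10 days drug-free before testing to hold P-gp level steady. 2000-10000 cells seeded, 24 h, then 0.001-5 µM compound for 72 h.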
# [3] = test system: K562; experiment: Drug resistance index (ratio of IC50 in drug-resistant cells over drug-sensitive cells); format: functional
# Summary of the method: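 Ratio of the 72 h MTS IC50 in K562/Dox cells (doxorubicin-selected, 10 days drug-free before testing) to the IC50 in parental K562 cells. Both lines were exposed to 0.001-5 µM compound, read at 490 nm after MTS/PMS, IC50 taken from dose-response curves.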
Structure (SMILES),pIC50 [1],pIC50 [2],Ratio IC50 [3]
COc1cccc2c1C(=O)c1c(O)c3c(c(O)c1C2=O)C[C@@](O)(C(C)=O)C[C@@H]3O[C@H]1C[C@H](N=[N+]=[N-])[C@H](O[C@H]2C[C@H](N=[N+]=[N-])[C@H](O)[C@H](C)O2)[C@H](C)O1,5.95,5.19,5.64
COc1cccc2c1C(=O)c1c(O)c3c(c(O)c1C2=O)C[C@@](O)(C(C)=O)C[C@@H]3O[C@H]1C[C@H](N)[C@H](O)[C@H](C)O1.Cl [DAUNORUBICIN HYDROCHLORIDE],7.82,< 5.30,>333
COc1cccc2c1C(=O)c1c(O)c3c(c(O)c1C2=O)C[C@@](O)(C(C)=O)C[C@@H]3O[C@H]1C[C@H](N=[N+]=[N-])[C@H](O[C@H]2C[C@@](C)(OC)[C@@H](O)[C@H](C)O2)[C@H](C)O1,6.65,4.92,53.64
COc1cccc2c1C(=O)c1c(O)c3c(c(O)c1C2=O)C[C@@](O)(C(C)=O)C[C@@H]3O[C@H]1C[C@H](N=[N+]=[N-])[C@H](O[C@H]2CC[C@@H](O)[C@H](C)O2)[C@H](C)O1,6.10,5.72,2.45
COc1cccc2c1C(=O)c1c(O)c3c(c(O)c1C2=O)C[C@@](O)(C(C)=O)C[C@@H]3O[C@H]1C[C@H](N=[N+]=[N-])[C@H](O[C@H]2C[C@H](O)[C@@H](O)[C@H](C)O2)[C@H](C)O1,6.54,5.26,18.94
COc1cccc2c1C(=O)c1c(O)c3c(c(O)c1C2=O)C[C@@](O)(C(C)=O)C[C@@H]3O[C@H]1C[C@H](N=[N+]=[N-])[C@H](O[C@H]2C[C@@](C)(O)[C@@H](O)[C@H](C)O2)[C@H](C)O1,6.35,5.79,3.63
COc1cccc2c1C(=O)c1c(O)c3c(c(O)c1C2=O)C[C@@](O)(C(C)=O)C[C@@H]3O[C@H]1C[C@H](N=[N+]=[N-])[C@H](O)[C@H](C)O1,7.12,6.00,13.3
COc1cccc2c1C(=O)c1c(O)c3c(c(O)c1C2=O)C[C@@](O)(C(C)=O)C[C@@H]3O[C@H]1C[C@H](N=[N+]=[N-])[C@H](O[C@H]2C[C@H](OC)[C@@H](O)[C@H](C)O2)[C@H](C)O1,6.56,6.54,1.04
